Laboratory results taken from ChEMBL document CHEMBL3808334, “Synthesis and in vitro evaluation of novel triazine analogues as anticancer agents and their interaction studies with bovine serum albumin” (Eur J Med Chem, 2016).

What was measured:
[1] = Growth inhibition of human COLO205 cells assessed as cell growth at 10^-6 M incubated for 48 hrs by sulforhodamine B assay; assay type: functional; settings: COLO 205, 48 h, read-out: Activity
Method in brief: (§1)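 Cells seeded at 5,000–40,000/well according to doubling time and preincubated 24 h at 37 °C, 5% CO2. Time-zero plates were TCA-fixed. DMSO concentrate was diluted in medium with 50 µg/ml gentamicin to give five concentrations (10-fold or ½ log steps), then exposed 48 h. Cells were TCA-fixed, stained with 0.4% SRB and read at 515 nm. Percent growth was taken against time-zero and control; GI50, TGI and LC50 derived.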

SK-MEL-28 = experiment: Growth inhibition of human SK-MEL-28 cells assessed as cell growth at 10^-6 M incubated for 48 hrs by sulforhodamine B assay; assay type: functional; settings: SK-MEL-28, 48 h, read-out: Activity
Albumin = Albumin (Bos taurus, UniProt P02769); experiment: Binding affinity to bovine serum albumin assessed as enhancement in emission spectra up to 20 uM by fluorescence spectroscopic analysis relative to control; assay type: ADME; settings: cattle, isolated protein
Sequence of Albumin (P02769 whole entry): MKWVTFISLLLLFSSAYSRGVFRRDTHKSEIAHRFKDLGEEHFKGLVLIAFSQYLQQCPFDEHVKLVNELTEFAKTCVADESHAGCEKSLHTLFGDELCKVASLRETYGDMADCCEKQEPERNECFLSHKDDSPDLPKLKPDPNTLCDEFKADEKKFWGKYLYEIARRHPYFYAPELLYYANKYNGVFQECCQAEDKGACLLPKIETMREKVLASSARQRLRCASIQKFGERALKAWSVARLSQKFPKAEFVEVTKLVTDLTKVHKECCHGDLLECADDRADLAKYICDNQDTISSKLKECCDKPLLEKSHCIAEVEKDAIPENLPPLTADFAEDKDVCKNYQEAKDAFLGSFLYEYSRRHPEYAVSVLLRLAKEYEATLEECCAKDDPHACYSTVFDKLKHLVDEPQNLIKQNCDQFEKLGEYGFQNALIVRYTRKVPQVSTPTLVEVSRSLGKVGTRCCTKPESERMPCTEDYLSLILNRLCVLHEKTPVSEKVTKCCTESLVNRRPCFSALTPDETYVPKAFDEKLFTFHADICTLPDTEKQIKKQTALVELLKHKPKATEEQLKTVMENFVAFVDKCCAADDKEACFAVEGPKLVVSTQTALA
Method in brief: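 Fluorescence titration of 10 µM BSA in 0.1 M phosphate buffer pH 7.4 with compound at 0–20 µM, diluted from DMSO stocks. Excitation 280 nm, slit 10 nm, 1 cm quartz cell, 300 K. Changes in the 350 nm Trp emission, new bands near 370–373 nm and isoemissive points are read against BSA alone.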

[2] = Growth inhibition of human OVCAR5 cells assessed as cell growth at 10 uM incubated for 48 hrs by sulforhodamine B assay; assay type: functional; settings: OVCAR-5, 48 h, read-out: Activity
NCI-H522 = experiment: Growth inhibition of human NCI-H522 cells assessed as cell growth at 10^-7 M incubated for 48 hrs by sulforhodamine B assay; assay type: functional; settings: NCI-H522, 48 h, read-out: Activity
[3] = Growth inhibition of human RPMI8226 cells assessed as cell growth at 10 uM incubated for 48 hrs by sulforhodamine B assay; assay type: functional; settings: RPMI-8226, 48 h, read-out: Activity
[4] = Growth inhibition of human SF295 cells assessed as cell growth at 10^-6 M incubated for 48 hrs by sulforhodamine B assay; assay type: functional; settings: SF-295, 48 h, read-out: Activity
[5] = Growth inhibition of human Hs 578T cells assessed as cell growth at 10 uM incubated for 48 hrs by sulforhodamine B assay; assay type: functional; settings: read-out: Activity
SR = experiment: Growth inhibition of human SR cells assessed as cell growth at 10^-8 M incubated for 48 hrs by sulforhodamine B assay; assay type: functional; settings: read-out: Activity
[6] = Growth inhibition of human MOLT4 cells assessed as cell growth at 10 uM incubated for 48 hrs by sulforhodamine B assay; assay type: functional; settings: MOLT-4, 48 h, read-out: Activity
[7] = Growth inhibition of human COLO205 cells assessed as cell growth at 10 uM incubated for 48 hrs by sulforhodamine B assay; assay type: functional; settings: COLO 205, 48 h, read-out: Activity
Method in brief: (§2)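 Primary screen at one dose (10 µM) across 60 human cancer cell lines. Readout was growth percent relative to untreated control and time-zero.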

Malme-3M = experiment: Growth inhibition of human MALME-3M cells assessed as cell growth at 10^-8 M incubated for 48 hrs by sulforhodamine B assay; assay type: functional; settings: read-out: Activity
T47D = experiment: Growth inhibition of human T47D cells assessed as cell growth at 10^-7 M incubated for 48 hrs by sulforhodamine B assay; assay type: functional; settings: read-out: Activity
[8] = Growth inhibition of human SF268 cells incubated for 48 hrs by sulforhodamine B assay; assay type: functional; settings: SF-268, 48 h
Method in brief: (§3)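 Cells were plated at 5,000–40,000 per well according to doubling time and preincubated 24 h at 37 °C in 5% CO2; time-zero plates were then TCA-fixed. Five concentrations (10-fold or ½-log dilutions, DMSO stock) were incubated 48 h. Cells were TCA-fixed, stained with 0.4% SRB and read at 515 nm. GI50 was taken where [(Ti−Tz)/(C−Tz)]×100 = 50.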

CCRF-CEM = experiment: Growth inhibition of human CCRF-CEM cells assessed as cell growth at 10^-6 M incubated for 48 hrs by sulforhodamine B assay; assay type: functional; settings: read-out: Activity
Method in brief: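 Leukemia line in the five-dose format: five concentrations from 10-fold or ½-log serial dilutions. Plated at 5,000–40,000 cells per well, preincubated 24 h, then compound added for 48 h at 37 °C, 5% CO₂. Sulforhodamine B absorbance read at 515 nm. Growth is computed against time-zero (Tz) and control (C) readings; GI₅₀ is where [(Ti−Tz)/(C−Tz)]×100 = 50.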

[9] = Growth inhibition of human HCT15 cells assessed as cell growth at 10 uM incubated for 48 hrs by sulforhodamine B assay; assay type: functional; settings: HCT-15, 48 h, read-out: Activity; method in brief: as §2
[10] = Growth inhibition of human UO31 cells assessed as cell growth at 10^-8 M incubated for 48 hrs by sulforhodamine B assay; assay type: functional; settings: UO-31, 48 h, read-out: Activity
[11] = Growth inhibition of human PC3 cells assessed as cell growth at 10 uM incubated for 48 hrs by sulforhodamine B assay; assay type: functional; settings: PC-3, 48 h, read-out: Activity
[12] = Growth inhibition of human DU145 cells assessed as cell growth at 10^-7 M incubated for 48 hrs by sulforhodamine B assay; assay type: functional; settings: DU-145, 48 h, read-out: Activity; method in brief: as §1
[13] = Growth inhibition of human DU145 cells assessed as cell growth at 10^-6 M incubated for 48 hrs by sulforhodamine B assay; assay type: functional; settings: DU-145, 48 h, read-out: Activity; method in brief: as §1
KM12 = experiment: Growth inhibition of human KM12 cells assessed as cell growth at 10^-6 M incubated for 48 hrs by sulforhodamine B assay; assay type: functional; settings: KM12, 48 h, read-out: Activity
[14] = Growth inhibition of human OVCAR5 cells incubated for 48 hrs by sulforhodamine B assay; assay type: functional; settings: OVCAR-5, 48 h; method in brief: as §3
[15] = Growth inhibition of human HCC2998 cells assessed as cell growth at 10^-7 M incubated for 48 hrs by sulforhodamine B assay; assay type: functional; settings: HCC 2998, 48 h, read-out: Activity; method in brief: as §1
ACHN = experiment: Growth inhibition of human ACHN cells assessed as cell growth at 10^-5 M incubated for 48 hrs by sulforhodamine B assay; assay type: functional; settings: read-out: Activity
Method in brief: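 Five-dose assay: five concentrations from 10-fold or ½-log serial dilutions. Cells are plated at 5,000–40,000 per well according to doubling time, grown 24 h, then exposed 48 h at 37 °C, 5% CO₂. Fixed with cold 50% TCA (final addition) for 60 min at 4 °C and stained with 0.4% SRB in 1% acetic acid. Bound dye is solubilized in 10 mM Tris base and read at 515 nm. GI₅₀ is where [(Ti−Tz)/(C−Tz)]×100 = 50, with a time-zero plate as Tz.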

K562 = experiment: Growth inhibition of human K562 cells assessed as cell growth at 10^-5 M incubated for 48 hrs by sulforhodamine B assay; assay type: functional; settings: K562, 48 h, read-out: Activity
[16] = read-out: LC50 (the source's name)
[17] = read-out: pLC50 (the source's name) (converted)

Row | Structure (SMILES) | growth at 1 µM [1] [%] | growth at 1 µM (SK-MEL-28) [%] | Activity (Albumin) [%] | growth at 10 µM [2] [%] | growth at 0.1 µM (NCI-H522) [%] | growth at 10 µM [3] [%] | growth at 1 µM [4] [%] | growth at 10 µM [5] [%] | growth at 0.01 µM (SR) [%] | growth at 10 µM [6] [%] | growth at 10 µM [7] [%] | growth at 0.01 µM (Malme-3M) [%] | growth at 0.1 µM (T47D) [%] | GI50 ([8]; read-out: GI50) [µM] | TGI ([8]; read-out: TGI) [µM] | GI50 ([8]; read-out: pGI50 (converted)) [µM] | TGI ([8]; read-out: pTGI (converted)) [µM] | growth at 1 µM (CCRF-CEM) [%] | growth at 10 µM [9] [%] | growth at 0.01 µM [10] [%] | other results
1 | Fc1ccc(-c2nc(Nc3ccc(-c4nc5ccccc5[nH]4)cc3)nc(N3CCOCC3)n2)cc1 | 92 | 84 | 71.83 | 66.3 | 97 | -13.8 | 72 | -11.9 | 108 | 1.78 | -43.7 | 96 | 93 | 2.82 | 26.5 | 2.82 | 26.3 | 92 | -62.2 | 88 | CC50 [8, 16]: > 100 µM; CC50 [8, 17]: > 100 µM; growth at 10 µM [11]: 2.31%; growth at 0.1 µM [12]: 100%; growth at 1 µM [13]: 98%; growth at 1 µM (KM12): 86%; GI50 ([14]; read-out: GI50): 2.7 µM; CC50 [14, 16]: > 100 µM; TGI ([14]; read-out: TGI): 8.9 µM; GI50 ([14]; read-out: pGI50 (converted)): 2.69 µM; CC50 [14, 17]: > 100 µM; TGI ([14]; read-out: pTGI (converted)): 8.91 µM; growth at 0.1 µM [15]: 95%; growth at 10 µM (ACHN): 3%; growth at 10 µM (K562): -31%
2 | Clc1ccc(-c2nc(Nc3ccc(-c4nc5ccccc5[nH]4)cc3)nc(N3CCOCC3)n2)cc1 | 2 | 84 | 49.1 | -74.7 | 95 | -73.4 | 77 | -40.2 | 103 | -91.6 | -68.4 | 96 | 92 | 0.311 | 1.08 | 0.309 | 1.07 | -19 | -92.6 | 79 | growth at 10 µM [11]: -93.5%; growth at 0.1 µM [12]: 96%; growth at 1 µM [13]: 26%; growth at 1 µM (KM12): 14%; GI50 ([14]; read-out: GI50): 0.505 µM; TGI ([14]; read-out: TGI): 1.94 µM; GI50 ([14]; read-out: pGI50 (converted)): 0.501 µM; TGI ([14]; read-out: pTGI (converted)): 1.95 µM; growth at 0.1 µM [15]: 93%; growth at 10 µM (ACHN): -87%; growth at 10 µM (K562): -70%
3 | c1ccc2[nH]c(-c3ccc(Nc4nc(N5CCCCC5)nc(N5CCOCC5)n4)cc3)nc2c1 | 92 | 87 | 49.74 | 73.9 | 97 | 2.47 | 84 | -12.6 | 95 | 13.7 | -61.3 | 86 | 94 | 3.21 | 20.1 | 3.24 | 20 | 100 | -33.9 | 85 | CC50 [8, 16]: > 100 µM; CC50 [8, 17]: > 100 µM; growth at 10 µM [11]: 12.4%; growth at 0.1 µM [12]: 104%; growth at 1 µM [13]: 96%; growth at 1 µM (KM12): 93%; GI50 ([14]; read-out: GI50): 4.06 µM; CC50 [14, 16]: > 100 µM; TGI ([14]; read-out: TGI): 29.3 µM; GI50 ([14]; read-out: pGI50 (converted)): 4.07 µM; CC50 [14, 17]: > 100 µM; TGI ([14]; read-out: pTGI (converted)): 29.5 µM; growth at 0.1 µM [15]: 105%; growth at 10 µM (ACHN): 9%; growth at 10 µM (K562): -21%
